From ChEMBL document CHEMBL1139362, “Discovery of human macrophage migration inhibitory factor (MIF)-CD74 antagonists via virtual screening” (J Med Chem, 2009)
Calls of active or inactive are those of the source. The calls are words filed in the database; no cut-off is given here.

What was measured:
[1] = biological target: T1, MIF/CD74 (Macrophage migration inhibitory factor and HLA-DR antigens-associated invariant chain) (Homo sapiens) (UniProt P14174+P04233); experiment: (§1) Inhibition of human MIF-CD74 binding; assay type: protein assay
Summary of the method: (§2)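 Compounds pre-incubated 30 min at room temperature with biotinylated recombinant human MIF (2 ng/µl), then added to wells overnight at 4 °C. Bound MIF detected with streptavidin-alkaline phosphatase and p-nitrophenyl phosphate, A405 expressed as percent of MIF-alone wells. 10–12 concentrations spanning ~500-fold; at least three independent assays.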

[2] = biological target: T2, MIF/CD74 (Macrophage migration inhibitory factor and HLA-DR antigens-associated invariant chain) (Homo sapiens, UniProt P04233+P14174); experiment: as §1; assay type: protein assay; summary of the method: as §2
T2 sequence (P14174 whole entry): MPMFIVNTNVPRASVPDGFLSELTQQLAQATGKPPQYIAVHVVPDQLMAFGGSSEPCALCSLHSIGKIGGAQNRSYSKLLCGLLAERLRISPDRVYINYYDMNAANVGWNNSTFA
T2 sequence (P04233 whole entry): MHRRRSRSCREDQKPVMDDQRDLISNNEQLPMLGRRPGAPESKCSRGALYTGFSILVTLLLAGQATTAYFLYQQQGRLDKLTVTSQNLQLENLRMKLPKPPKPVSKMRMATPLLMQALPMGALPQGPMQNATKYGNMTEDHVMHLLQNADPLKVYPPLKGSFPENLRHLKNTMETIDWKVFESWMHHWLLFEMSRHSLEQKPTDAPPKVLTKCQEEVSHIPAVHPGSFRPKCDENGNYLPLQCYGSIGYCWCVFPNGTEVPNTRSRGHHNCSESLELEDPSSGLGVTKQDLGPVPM

[3] = biological target: T3, Macrophage migration inhibitory factor (Homo sapiens) (UniProt P14174); experiment: Inhibition of human recombinant MIF tautomerase at 10 uM; set-up: scale not given: the % may be the effect or the level left
T3 sequence (whole entry): T2 sequence (P14174 whole entry)

[4] = biological target: T4, Macrophage migration inhibitory factor (Homo sapiens, UniProt P14174); experiment: (§3) Inhibition of human recombinant MIF tautomerase
T4 sequence (P14174 whole entry): T2 sequence (P14174 whole entry)

[5] = biological target: T3, Macrophage migration inhibitory factor (Homo sapiens); experiment: as §3
[6] = biological target: T1, MIF/CD74 (Macrophage migration inhibitory factor and HLA-DR antigens-associated invariant chain) (Homo sapiens); experiment: Inhibition of human MIF-CD74 binding at 10 uM; assay type: protein assay; set-up: scale not given: the % may be the effect or the level left

Row | Activity [1] | IC50 [2] [µM] | SMILES | further results
1 | inactive | – | Cc1cc(C)c2ccc(C3=C(O)c4ccccc4C3=O)nc2c1O | –
2 | inactive | – | CC(=O)Nc1cccc2ccc(-c3cnc4ccccc4c3)nc12 | –
3 | – | 900 | Oc1ccc2c(c1)oc1ccccc12 | Activity [3]: 38%
4 | – | – | CC(C)(C)OC(=O)C[C@H]1CC(c2ccc(O)c(F)c2)=NO1 (racemic) | IC50 [4]: 0.55 µM
5 | inactive | – | Cc1ccc(-n2cnc3ccccc3c2=O)cc1Cl | –
6 | – | 2.5 | CC(=O)Oc1ccc2nc(-c3cc4ccccc4o3)oc(=O)c2c1 | –
7 | – | 2.5 | Oc1c(C(Nc2cccc(F)c2)c2ccccn2)ccc2cccnc12 (stereo not given) | IC50 [4]: 530 µM
8 | – | 4 | O=C(c1cc2ccccc2o1)N1CCc2ccccc21 | –
9 | inactive | – | CCOc1cc(/C=C2\Oc3cc(O)ccc3C2=O)ccc1O | –
10 | – | 550 | O=C(O)c1cc(-n2cnnn2)ccc1O | Activity [5]: inactive
11 | inactive | – | O=C(Nc1cccc2ccccc12)C(=O)c1c[nH]c2ccccc12 | –
12 | inactive | – | O=c1c2ccc(F)cc2sn1-c1ccc(Cl)cc1 | –
13 | – | 65 | Oc1csc(Cc2nc(-c3ccc(-c4ccccc4)cc3)cs2)n1 | IC50 [4]: 300 µM
14 | inactive | – | CC(OC(=O)c1ccc(-c2ccc(O)cc2)cc1)C(=O)NCc1ccccc1 (stereo not given) | –
15 | – | 250 | O=C(O)c1cc(-n2cnnc2)ccc1Cl | Activity [5]: inactive
16 | inactive | – | OCc1nc2ccccc2n1Cc1ccc2ccccc2c1 | –
17 | – | 1500 | O=C(O)COc1ccc2occ(C(=O)c3ccccc3)c2c1 | IC50 [4]: 980 µM
18 | inactive | – | Ic1cc(-c2ccccc2)ncn1 | –
19 | – | 15 | O=C(O)c1cccc(-c2cc[nH]n2)c1 | Activity [3]: 30%
20 | inactive | – | O=c1oc2c(O)c(O)ccc2cc1-c1nc2ccccc2s1 | –
21 | – | – | COC(=O)C[C@H]1CC(c2ccc(O)cc2)=NO1 (racemic) | Activity [6]: 40%; Activity [5]: inactive
22 | inactive | – | N#C/C(=C\c1ccc(-c2ccccc2)cc1)c1ccccn1 | –
23 | – | 250 | O=c1[nH]nc(-c2cccs2)cc1Cc1ccc(Cl)c(Cl)c1 | IC50 [4]: 430 µM
24 | inactive | – | O=C(O)c1cccc(-n2ccnc2)c1 | –

Row | SMILES | Activity [1] | IC50 [2] [µM] | further results
25 | Oc1ccc(/C=C/c2ccc3cccc(O)c3n2)cc1 | – | 8 | Activity [3]: 40%
